ChEMBL document CHEMBL2417548, “Design and synthesis of novel 3-substituted-indole derivatives as selective H3 receptor antagonists and potent free radical scavengers” (Bioorg Med Chem, 2013)
Active and inactive are the calls of the source. The calls are words filed in the database; no cut-off is given here.

What was measured:
[1] = Antioxidant activity assessed as ABTS free radical scavenging activity after 6 mins by spectrophotometry; assay type: functional
Procedure, shortened: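 ABTS (7 mM in water) reacted with 2.45 mM potassium persulfate (final), held in dark at room temperature ≥18 h to form radical cation, then serially diluted. Antioxidant added, mixed by pipette bubbling; absorbance at 415 nm read 6 min after addition, equilibrated at 30 °C. Each treatment repeated three times; melatonin as comparator.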

hERG (KCNH2) [2] = target: T1, hERG (KCNH2) (Homo sapiens, UniProt Q12809); experiment: Inhibition of human ERG expressed in HEK293 cells assessed as membrane depolarization at 3 uM by patch-clamp method; assay type: cell-based; conditions: HEK293 cells that express hERG
T1 sequence (Q12809 whole entry): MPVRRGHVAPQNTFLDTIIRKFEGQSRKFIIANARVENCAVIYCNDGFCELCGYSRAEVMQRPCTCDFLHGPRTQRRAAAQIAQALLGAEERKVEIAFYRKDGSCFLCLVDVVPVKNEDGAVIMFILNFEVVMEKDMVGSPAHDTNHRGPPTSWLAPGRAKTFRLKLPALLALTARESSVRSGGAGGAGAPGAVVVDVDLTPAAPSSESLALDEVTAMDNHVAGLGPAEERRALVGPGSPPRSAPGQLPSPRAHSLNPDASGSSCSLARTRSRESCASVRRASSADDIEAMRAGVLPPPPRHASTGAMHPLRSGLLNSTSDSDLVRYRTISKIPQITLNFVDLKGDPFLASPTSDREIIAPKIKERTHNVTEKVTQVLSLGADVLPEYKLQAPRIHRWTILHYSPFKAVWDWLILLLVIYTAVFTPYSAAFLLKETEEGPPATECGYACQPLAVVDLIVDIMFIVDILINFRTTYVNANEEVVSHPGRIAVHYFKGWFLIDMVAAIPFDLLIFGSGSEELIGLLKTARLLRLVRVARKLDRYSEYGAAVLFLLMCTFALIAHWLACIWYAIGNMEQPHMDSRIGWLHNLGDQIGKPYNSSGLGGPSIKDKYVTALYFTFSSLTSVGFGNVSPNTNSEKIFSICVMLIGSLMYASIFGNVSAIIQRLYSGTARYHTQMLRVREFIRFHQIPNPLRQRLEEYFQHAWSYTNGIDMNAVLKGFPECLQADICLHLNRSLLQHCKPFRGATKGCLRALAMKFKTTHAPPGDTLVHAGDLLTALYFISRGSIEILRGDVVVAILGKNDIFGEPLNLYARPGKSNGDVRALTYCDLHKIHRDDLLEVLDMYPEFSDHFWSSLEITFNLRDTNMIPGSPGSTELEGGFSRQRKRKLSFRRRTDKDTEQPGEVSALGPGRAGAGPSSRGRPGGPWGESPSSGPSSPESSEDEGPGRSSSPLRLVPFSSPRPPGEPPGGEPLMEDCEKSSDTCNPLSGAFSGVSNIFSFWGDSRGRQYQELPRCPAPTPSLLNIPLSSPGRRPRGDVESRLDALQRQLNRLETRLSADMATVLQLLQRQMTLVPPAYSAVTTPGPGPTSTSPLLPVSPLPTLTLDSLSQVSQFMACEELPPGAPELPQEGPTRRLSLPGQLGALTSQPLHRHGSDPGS

Histamine H3 receptor [3] = target: T2, Histamine H3 receptor (Homo sapiens, UniProt Q9Y5N1); experiment: Antagonist activity at human histamine H3 receptor expressed in HEK293 cells assessed by forskolin induced cAMP response element activation after 5 hrs by luciferase reporter gene assay; assay type: functional, cell-based
T2 sequence (Q9Y5N1 whole entry): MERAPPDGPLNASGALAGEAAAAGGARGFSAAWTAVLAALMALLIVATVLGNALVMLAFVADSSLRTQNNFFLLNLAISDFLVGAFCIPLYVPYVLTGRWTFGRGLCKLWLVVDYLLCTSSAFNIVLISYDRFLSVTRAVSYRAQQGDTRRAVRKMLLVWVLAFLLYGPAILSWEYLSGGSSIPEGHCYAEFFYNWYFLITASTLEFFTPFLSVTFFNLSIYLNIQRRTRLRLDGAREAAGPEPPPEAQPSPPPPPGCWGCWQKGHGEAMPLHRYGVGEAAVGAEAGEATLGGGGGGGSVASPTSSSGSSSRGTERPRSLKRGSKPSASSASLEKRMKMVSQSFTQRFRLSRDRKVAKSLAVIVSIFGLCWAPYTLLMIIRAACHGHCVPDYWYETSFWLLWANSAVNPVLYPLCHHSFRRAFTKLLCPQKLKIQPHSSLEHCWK

hERG (KCNH2) [4] = target: T1, hERG (KCNH2); experiment: Inhibition of human ERG expressed in HEK293 cells assessed as membrane depolarization at 100 nM by patch-clamp method; assay type: cell-based; conditions: HEK293 cells that express hERG
[5] = target: Histamine H4 receptor (Homo sapiens) (UniProt Q9H3N8); experiment: Antagonist activity at human histamine H4 receptor expressed in HEK293 cells assessed by forskolin induced cAMP response element activation after 5 hrs by luciferase reporter gene assay; assay type: functional, cell-based
Procedure, shortened: (§1)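 Stable HEK-293 lines co-transfected with human H1, H2 or H4 receptor plus pCRE-Luc (G418 800 µg/mL selection), grown overnight to 90–95% confluence. Cells got 10 µM forskolin plus graded compound concentrations with 5 µM histamine in serum-free DMEM, 5 h at 37 °C. Read-out was firefly luciferase. Triplicate points, three separate experiments.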

[6] = target: Histamine H1 receptor (Homo sapiens) (UniProt P35367); experiment: Antagonist activity at human histamine H1 receptor expressed in HEK293 cells assessed by forskolin induced cAMP response element activation after 5 hrs by luciferase reporter gene assay; assay type: functional, cell-based; procedure, shortened: as §1
Chain of Histamine H1 receptor (Homo sapiens) (P35367 whole entry): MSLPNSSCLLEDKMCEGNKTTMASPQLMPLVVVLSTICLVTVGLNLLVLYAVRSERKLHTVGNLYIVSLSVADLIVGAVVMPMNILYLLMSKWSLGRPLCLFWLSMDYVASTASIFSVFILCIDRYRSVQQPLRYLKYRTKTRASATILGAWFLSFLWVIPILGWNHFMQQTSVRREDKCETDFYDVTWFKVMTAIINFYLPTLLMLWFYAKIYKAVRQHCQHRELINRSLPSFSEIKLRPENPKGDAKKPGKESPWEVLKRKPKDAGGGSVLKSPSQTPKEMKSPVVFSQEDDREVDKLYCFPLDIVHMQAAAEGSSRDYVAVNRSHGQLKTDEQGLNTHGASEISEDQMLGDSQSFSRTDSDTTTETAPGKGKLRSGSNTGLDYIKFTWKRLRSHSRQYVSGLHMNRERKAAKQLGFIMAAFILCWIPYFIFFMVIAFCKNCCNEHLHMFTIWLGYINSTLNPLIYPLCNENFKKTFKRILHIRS

Histamine H3 receptor [7] = target: T2, Histamine H3 receptor; experiment: Displacement of […] from human histamine H3 receptor expressed in HEK293 cells after 90 to 120 mins by liquid scintillation counting; assay type: cell-based
[8] = target: Histamine H2 receptor (Homo sapiens) (UniProt P25021); experiment: Antagonist activity at human histamine H2 receptor expressed in HEK293 cells assessed by forskolin induced cAMP response element activation after 5 hrs by luciferase reporter gene assay; assay type: functional, cell-based; procedure, shortened: as §1
Chain of Histamine H2 receptor (Homo sapiens) (P25021 whole entry): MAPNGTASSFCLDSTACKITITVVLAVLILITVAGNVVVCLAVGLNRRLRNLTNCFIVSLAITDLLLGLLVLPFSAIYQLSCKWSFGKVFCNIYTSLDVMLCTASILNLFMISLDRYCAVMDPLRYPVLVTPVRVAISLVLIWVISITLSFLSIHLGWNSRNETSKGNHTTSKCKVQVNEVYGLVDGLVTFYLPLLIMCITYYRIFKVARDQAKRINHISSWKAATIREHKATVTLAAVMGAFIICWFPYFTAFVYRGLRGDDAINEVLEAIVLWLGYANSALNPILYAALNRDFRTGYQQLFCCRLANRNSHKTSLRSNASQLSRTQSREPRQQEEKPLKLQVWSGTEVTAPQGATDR

IC50 (Histamine H3 receptor [3]) | Structure (SMILES) | other results
2190 nM | O=C(Cc1c[nH]c2ccccc12)Nc1ccc(CN2CCOCC2)cc1 | IC50 [1]: 4710 nM; inhibition at 3 µM (hERG (KCNH2) [2]): 6%
1210 nM | O=C(Nc1ccc(CN2CCCCC2)cc1)c1c[nH]c2ccccc12 | 
2030 nM | O=C(Oc1ccc(CN2CCCCC2)cc1)c1c[nH]c2ccccc12 | 
 | COc1cc(N)c(Cl)cc1C(=O)NC1CCN(CCCOc2ccc(F)cc2)CC1OC (stereo not drawn) [CISAPRIDE] | inhibition at 0.1 µM (hERG (KCNH2) [4]): 89%
1040 nM | O=C(Cc1c[nH]c2ccccc12)Oc1ccc(CN2CCCCC2)cc1 | 
> 10000 nM | CCN(CC)Cc1ccc(OC(=O)CCc2c[nH]c3ccccc23)cc1 | 
1370 nM | O=C(Cc1c[nH]c2ccccc12)Nc1ccc(CN2CCCC2)cc1 | 
490 nM | c1ccc2c(CCCNc3ccc(CN4CCOCC4)cc3)c[nH]c2c1 | 
> 10000 nM | O=C(CCc1c[nH]c2ccccc12)Oc1ccc(CN2CCCC2)cc1 | 
2460 nM | O=C(Cc1c[nH]c2ccccc12)Oc1ccc(CN2CCCC2)cc1 | 
> 10000 nM | O=C(CCc1c[nH]c2ccccc12)Nc1ccc(CN2CCCCC2)cc1 | 
 | COc1ccc2[nH]cc(CCNC(C)=O)c2c1 [MELATONIN] | IC50 [1]: 1920 nM
> 10000 nM | O=C(CCc1c[nH]c2ccccc12)Nc1ccc(CN2CCOCC2)cc1 | 
3500 nM | CCN(CC)Cc1ccc(NC(=O)Cc2c[nH]c3ccccc23)cc1 | 
80 nM | c1ccc2c(CCNc3ccc(CN4CCCCC4)cc3)c[nH]c2c1 | inhibition at 3 µM (hERG (KCNH2) [2]): 87%
790 nM | O=C(Cc1c[nH]c2ccccc12)Oc1ccc(CN2CCOCC2)cc1 | IC50 [1]: 5320 nM; inhibition at 3 µM (hERG (KCNH2) [2]): 12%
2840 nM | O=C(Cc1c[nH]c2ccccc12)Nc1ccc(CN2CCCCC2)cc1 | 
> 10000 nM | O=C(CCc1c[nH]c2ccccc12)Nc1ccc(CN2CCCC2)cc1 | 
540 nM | c1ccc2c(CNc3ccc(CN4CCCCC4)cc3)c[nH]c2c1 | 
4610 nM | CCN(CC)Cc1ccc(OC(=O)Cc2c[nH]c3ccccc23)cc1 | 
> 10000 nM | O=C(CCc1c[nH]c2ccccc12)Oc1ccc(CN2CCOCC2)cc1 | 
> 10000 nM | O=C(CCc1c[nH]c2ccccc12)Oc1ccc(CN2CCCCC2)cc1 | 
> 10000 nM | CCN(CC)Cc1ccc(NC(=O)CCc2c[nH]c3ccccc23)cc1 | 

Structure (SMILES) | IC50 (Histamine H3 receptor [3]) | other results
c1ccc2c(CCNc3ccc(CN4CCCC4)cc3)c[nH]c2c1 | 180 nM | inhibition at 3 µM (hERG (KCNH2) [2]): 73%
c1ccc2c(CCNc3ccc(CN4CCOCC4)cc3)c[nH]c2c1 | 49 nM | IC50 [1]: 3050 nM; Activity [5]: inactive; inhibition at 3 µM (hERG (KCNH2) [2]): 54%; Activity [6]: inactive; Ki (Histamine H3 receptor [7]): 4.26 nM; Activity [8]: inactive
CCN(CC)Cc1ccc(NCCc2c[nH]c3ccccc23)cc1 | 290 nM | 
